# Screening data deposited in PubChem by several laboratories.
# CRFBP-R2 block – antagonists of CRF-BP/CRF-R2 complex, primary screen, cell-based, HEK293, calcium dye fluorescence, uHTS; CRF-induced calcium fluorescence; inhibition, % at 11.8 µM; 0.59% of 350,000 active; AID 588475, 2011;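 active = inhibition of the ligand-induced calcium signal above about 50% at the single tested concentration, limit read from the data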
# SIRT5 block – SIRT5 desuccinylase inhibitors, primary screen, biochemical, fluorescence imaging, single point, set 5; Purified SirT5, succinyl-peptide AMC, trypsin-coupled fluorescence; 1.1% of 330,000 active; inhibition, % at 15 µM; NAD-dependent protein deacylase sirtuin-5, mitochondrial (Homo sapiens), Q9NXA8; in the data active = inhibition above about 15%
# PKA-R1A act – activators of PKA-R1A holoenzyme, primary screen, biochemical, fluorescence polarization, Cy5-IP20, bovine R1A, mouse PKAc; PKA-R1A dissociation; scaled: DMSO 0%, 113 µM cGMP 100%; 0.083% of 340,000 active; activation, % at 11.4 µM; AID 504707, 2011;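 active = percent activation above the mean of all tested compounds plus 3 SD, cut at about 19% in these data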;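 note: higher means more PKAc released from R1A so a rise in polarization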
# S100A4 inh HTS – inhibitors of S100A4-myosin IIA peptide binding, primary screen, biochemical, fluorescence polarization, TAMRA-MyoIIA peptide. inhibition, % at 10.7 µM. 0.14% of 360,000 active. AID 652163, 2013;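 active = mean inhibition of at least 70% across replicates, with every replicate also reaching that level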
#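 assay system = human S100A4 monomer with TAMRA-labelled myosin IIA peptide | also added = labelled myosin peptide probe, 5 nM | incubation = 5 min between mix addition and reading | control set = DMSO and TFP controls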
# PKA-R2B activ – activators of PKA-R2B holoenzyme, primary screen, biochemical, fluorescence polarization, Cy5-IP20, human | 0.079% of 340,000 active | AID 504700, 2011 | cAMP-dependent protein kinase catalytic subunit beta (Homo sapiens) + cAMP-dependent … | activation, % at 11.4 µM | PKA-R2B holoenzyme dissociation; R2B truncated from residue 108, S112A mutant; 0% DMSO only, 100% 113 µM cGMP;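 active = activation above a cutoff set at the mean over all compounds plus 3 SD, cut at about 18% in these data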;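 note: higher means more holoenzyme dissociation and a rise in polarization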
# Target sequence (P31323 whole entry, looked up, other chains not shown, the tested form may be a part): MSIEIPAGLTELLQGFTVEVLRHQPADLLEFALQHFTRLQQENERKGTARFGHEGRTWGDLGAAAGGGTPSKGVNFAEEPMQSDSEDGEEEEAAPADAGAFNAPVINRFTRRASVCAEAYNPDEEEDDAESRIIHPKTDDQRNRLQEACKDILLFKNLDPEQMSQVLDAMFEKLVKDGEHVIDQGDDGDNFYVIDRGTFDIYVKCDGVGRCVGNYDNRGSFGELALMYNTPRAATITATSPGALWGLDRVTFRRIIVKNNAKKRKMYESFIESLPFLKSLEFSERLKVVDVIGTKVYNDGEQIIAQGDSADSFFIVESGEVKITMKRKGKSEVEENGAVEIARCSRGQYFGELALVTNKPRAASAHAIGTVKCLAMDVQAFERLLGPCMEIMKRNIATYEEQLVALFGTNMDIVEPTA
# * hit, by the source's call; x = no result given. Compounds with a hit are over-represented: about 1.5% of the library has one in this group of screens.
SMILES,CRFBP-R2 block,SIRT5 block,PKA-R1A act,S100A4 inh HTS,PKA-R2B activ
Cc1ccc(-c2ccc3c(c2)O[C@H](CN(C)Cc2cccnc2)[C@H](C)CN([C@H](C)CO)S3(=O)=O)cc1,x,18*,x,3,x
Cc1noc(C)c1S(=O)(=O)N1CCC(C(=O)N2CCN(c3ccccc3Cl)CC2)CC1,4,x,1,x,-4
Cc1ccc(NS(=O)(=O)c2ccc3c(c2)N(C)CCO3)cc1,4,22*,-6,-3,-6
CCCOC(=O)c1ccc(Oc2cn[nH]c2-c2ccc(OCC)cc2O)cc1,107*,x,-4,x,-1
COc1ccc2c3c(n(C)c2c1)[C@H](CO)NCC31CCN(S(=O)(=O)c2ccccc2)CC1,x,x,x,0,x
COc1cccc(C2(c3cccc(OC)c3)CC2C(=O)Nc2ccccc2Cl)c1 (stereo not drawn),77*,-2,-2,4,10
C=CCOc1c(CNc2cccc(C(=O)O)c2)cccc1OCC,64*,x,5,x,3
COc1cccc(S(=O)(=O)N(C)C[C@@H]2Oc3cc(C#CCC(C)C)ccc3S(=O)(=O)N([C@@H](C)CO)C[C@@H]2C)c1,x,-5,x,6,x
Cc1ccc(C(C)C)c(OCCOCCN2CCNCC2)c1,15,1,x,-16,x
C[C@H](CO)N1C[C@H](C)[C@@H](CN(C)Cc2ccc(Cl)c(Cl)c2)Oc2ccc(NC(=O)c3ccncc3)cc2CC1=O,x,17*,x,7,x
C[C@H](CO)N1C[C@H](C)[C@H](CN(C)CC2CC2)Oc2cc(/C=C/c3ccccc3)ccc2S1(=O)=O,x,-1,x,-23,x
C/C=C/c1ccc2c(c1)O[C@@H](CN(C)C(=O)CN(C)C)[C@H](C)CN([C@@H](C)CO)S2(=O)=O,x,2,x,5,x
C[C@H]1CN([C@@H](C)CO)S(=O)(=O)c2ccc(C#CC3CC3)cc2O[C@H]1CN(C)C(=O)C1CCC1,x,-1,x,-12,x
Cc1ccc(S(=O)(=O)N(C)C[C@@H]2OCCCC[C@@H](C)Oc3ccc(NS(C)(=O)=O)cc3C(=O)N([C@@H](C)CO)C[C@@H]2C)cc1,x,5,x,88*,x
c1ccc(-c2nc(-c3cccs3)[nH]c2-c2ccccc2)cc1,-23,15*,-4,-3,0
CCOC(=O)c1c(CS(=O)(=O)c2ccccc2)n(C)c2cc(Br)c(O)cc12,1,18*,-7,-1,-3
CC1(C)CN(c2ccccc2)N(C(=O)c2ccc(F)cc2)C1=O,-10,24*,-10,6,-8
Cc1ccc(CN(C)C[C@@H]2OCc3cnnn3CCCC(=O)N([C@H](C)CO)C[C@@H]2C)cc1,x,18*,x,-12,x
CC(=O)N1[C@H](C(=O)NCCCN(C)C)[C@@H](CO)[C@@H]2Cn3c(ccc(-c4cccc(F)c4)c3=O)[C@@H]21,x,-12,x,101*,x
CCC(=O)N1[C@H](C(=O)N2CCCCC2)[C@@H](CO)[C@@H]2Cn3c(ccc(-c4cccc(F)c4)c3=O)[C@@H]21,x,-25,x,8,x
Cc1ccccc1CSCC(=O)NC(=O)NCc1ccco1,3,-3,-1,-1,0
C[C@H]1CN([C@@H](C)CO)S(=O)(=O)c2ccc(C#Cc3ccccc3F)cc2O[C@@H]1CN(C)C(=O)Cc1ccccc1,x,1,x,-1,x
COc1ccc(NC(=S)N2CCC(C(=O)c3ccc(F)cc3)CC2)c(OC)c1,-3,25*,2,-3,-8
O=C(CN1C(=O)NC2(CCCC2)C1=O)Nc1ccc(S(=O)(=O)N2CCOCC2)cc1,-12,18*,-11,-3,0
C[C@@H]1CN([C@@H](C)CO)C(=O)c2cc(N(C)C)ccc2O[C@@H](C)CCCCO[C@@H]1CN(C)C(=O)Nc1ccccc1,x,16*,x,7,x
O=C(NCC[C@@H]1CC[C@@H](NC(=O)C2CCCCC2)[C@@H](CO)O1)c1ccc(F)cc1,x,-3,x,-2,x
Cc1cc([N+](=O)[O-])nn1CCCC(=O)NC(C)c1ccccc1 (stereo not drawn),-18,38*,-1,-4,1
COc1cccc(NC(=O)N2CC(=O)N3[C@H](CO)[C@H](c4ccc(C#CCC5CCCC5)cc4)[C@H]3C2)c1,x,22*,x,-11,x
